Hits are enriched below; roughly 2.2% of the tested compounds scored in any of these assays.
FGF22 binding = binders of human FGF22 protein, primary screen, FGF22 synaptogenesis inhibitor project, biophysical, thermal shift, single point; recombinant FGF22 thermal shift, SYPRO orange fluorescence; percent of sucrose octasulfate shift, DMSO zero; activity (Tm shift, normalised), % at 9.99 µM; Fibroblast growth factor 22 (Homo sapiens), Q9HCT0; 1.5% of 340,000 active; AID 651658, 2012;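 active = mean Tm shift, scaled 0 neutral to 100 positive control, at about 1.3% or above, every replicate too, limit read from the data; inconclusive = no clear call, values can overlap the other calls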
Target sequence (Q9HCT0 whole entry, looked up): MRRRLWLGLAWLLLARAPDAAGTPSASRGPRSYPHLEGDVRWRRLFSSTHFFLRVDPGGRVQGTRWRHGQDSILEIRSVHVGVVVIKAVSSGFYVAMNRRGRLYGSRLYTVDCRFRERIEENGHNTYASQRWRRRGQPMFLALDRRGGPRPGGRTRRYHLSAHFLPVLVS
ERAP1 inh = human ERAP1 aminopeptidase inhibitors, primary screen, biochemical, single point, plate reader. Endoplasmic reticulum aminopeptidase 1 (Homo sapiens), Q9NZ08. inhibition, % at 10.7 µM. recombinant ERAP1, Leu-AMC fluorescence, 60 min. AID 652197, 2013. 0.15% of 340,000 active;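 active = mean replicate inhibition of at least 30%, or all replicates individually reaching that 30% level; inactive = mean below 30% and not every replicate reaching it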
FN deposit inh = inhibitors of fibronectin matrix deposition, primary screen, AH1F cells, Alexa488-fibronectin fluorescence, plate reader; AH1F fibroblasts, overnight; inhibition, % at 12.6 µM; 0.086% of 350,000 active;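 active = mean inhibition across replicates of 30% or more, regardless of how many single replicates reach that level; inconclusive = mean under 30% yet at least half of replicates reach 30%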
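Schedule: 1 h cell adhesion before compound, then overnight fibronectin incubation; test system: AH1F fibroblast monolayer depositing Alexa488-labelled fibronectin into matrix; quantity: 10000 AH1F cells per well; probe or stimulus: fluorescent fibronectin at 24 nM final; signal: fluorescence, ex 485 nm, em 525 nm; evaluation: percent inhibition as loss of matrix-bound fibronectin fluorescence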
PGC1a acetyl inh = inhibitors of PGC1a acetylation signal, primary screen, cell-based, U2OS, AlphaScreen, inhibitor mode | AlphaScreen anti-acetyl-lysine; with virally co-expressed GCN5 acetyltransferase | inhibition, % at 15.6 µM | 0.17% of 350,000 active;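 active = every replicate shows inhibition of at least 40%; inconclusive = mean inhibition at least 40% but some replicate below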
SIRT5 inh = SIRT5 desuccinylase inhibitors, primary screen, biochemical, fluorescence imaging, single point, set 5; Purified SirT5, succinyl-peptide AMC, trypsin-coupled fluorescence; inhibition, % at 15 µM; 1.1% of 330,000 active; AID 652115, 2013; in the data active = inhibition above about 15%; inconclusive = no clear call, values can overlap the other calls
Target sequence (Q9NXA8 whole entry, looked up): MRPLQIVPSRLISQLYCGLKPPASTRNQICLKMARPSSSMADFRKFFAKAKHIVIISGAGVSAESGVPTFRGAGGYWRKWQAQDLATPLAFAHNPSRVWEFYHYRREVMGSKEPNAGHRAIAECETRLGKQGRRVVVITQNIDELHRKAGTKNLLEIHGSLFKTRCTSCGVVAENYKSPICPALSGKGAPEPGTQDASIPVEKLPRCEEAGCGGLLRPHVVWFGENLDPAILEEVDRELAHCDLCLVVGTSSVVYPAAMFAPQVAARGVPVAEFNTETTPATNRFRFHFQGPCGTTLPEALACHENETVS
A number is an active result; 0 = inactive; ? = inconclusive; - = no result shown.

SMILES	FGF22 binding	ERAP1 inh	FN deposit inh	PGC1a acetyl inh	SIRT5 inh
CCCC#Cc1ccc([C@@H]2[C@@H](CO)N3CCCCN(C(=O)Cc4ccccn4)C[C@@H]23)cc1	0	0	-	0	0
CC[N+](C)(CC)CCCCOc1ccc2c(c1)C(=O)c1cc(OCCCC[N+](C)(CC)CC)ccc1-2	0	68.1	0	0	0
CCOC(=O)[C@]12Cc3cc4ccccc4cc3[C@H]1N(Cc1ccccc1)C(=O)c1ccccc12	0	-	0	-	26.8
C=CCN1[C@@H]2CN(CC(F)(F)F)C[C@H]1C2c1ccc(Br)cc1 (stereo partly drawn)	-	-	0	-	-
CN1[C@@H]2CN(S(C)(=O)=O)C[C@H]1C2c1ccc(Br)cc1 (stereo partly drawn)	-	-	0	-	-
O=[N+]([O-])c1ccc(C(c2ccc([N+](=O)[O-])cc2)c2ccc([N+](=O)[O-])cc2)cc1	0	0	0	0	0
Cc1cc2c(C(C)C)c(O)c(O)c(C=O)c2c(O)c1-c1c(C)cc2c(C(C)C)c(O)c(O)c(C=O)c2c1O	0	0	0	0	24.8
O=C1NC2C(=CC(O)C(O)C2O)c2cc3c(c(O)c21)OCO3 (stereo not drawn)	0	0	0	62.7	0
Cc1ccc(N2C(=O)NC(=O)/C(=C/c3cnn(-c4ccc(C)cc4)c3)C2=O)cc1	-	-	0	-	-
O=C(CN1CC(c2ccccc2)CC1=O)NCc1ccc(F)cc1 (stereo not drawn)	43	0	0	0	0
CCCCN1C(=O)/C(=C/C=C/c2ccco2)C(=O)NC1=S	-	0	0	0	38
CSCCC(c1nnnn1-c1ccc2c(c1)OCCO2)N1CCC(n2c(=O)[nH]c3ccccc32)CC1 (stereo not drawn)	0	0	0	0	19
O=C1NC(=O)C(CCc2ccncc2)(CCc2ccccn2)C(=O)N1c1ccc(Br)cc1 (stereo not drawn)	43	0	-	0	0
N#CC1(c2ccccc2)CCN(C2CC(=O)N(c3ccc4c(c3)OCO4)C2=O)CC1 (stereo not drawn)	43.6	0	0	-	0
Cc1cccc(S(=O)(=O)N2[C@@H]3c4ccc(-c5cccc(F)c5)c(=O)n4C[C@H]2[C@H](CO)[C@H]3C(=O)O)c1	0	-	-	-	0
CNCC1(c2ccccc2)CCCC1	-	-	0	0	-
O=C(Cc1cccnc1)N1CCCCN2[C@H](C1)[C@H](c1ccc(C#CC3(O)CCCC3)cc1)[C@@H]2CO	0	0	-	0	0
O=C(c1ccc2c(c1)ncn2-c1ccc(F)cc1F)N1CCC2(CC1)OCCO2	44	0	0	-	0
Cc1ccc(OC(=O)N(C)C[C@H]2OCc3ccccc3-c3c(n(C)c4ccccc34)C(=O)N([C@@H](C)CO)C[C@H]2C)cc1	0	0	0	0	0
CC1=NN(c2ccccc2)C(=O)/C1=C/c1c(O)[nH]c(=O)[nH]c1=O	1.4	0	0	49	0
C/C=C/c1ccc(C2[C@@H]3CN(Cc4cocn4)C[C@H]2N3)cc1 (stereo partly drawn)	-	0	0	0	0
C[C@H]1C[C@@H](C)C(=O)[C@@H]([C@H](O)CC2CC(=O)NC(=O)C2)C1	0	0	-	68.3	-
CC=Cc1ccc2n(c1=O)C[C@H]1[C@H](CO)[C@@H](C(=O)N(C)C)[C@@H]2N1C (mixture of isomers)	0	0	0	-	0
COC(=O)C[C@]1(C(=O)OC)CN(C#N)N(c2ccc(Cl)cc2)C12c1ccccc1-c1ccccc12	-	0	41	0	0
N#CC1=C(N)Oc2c(c(=O)oc3ccccc23)C1c1ccc([N+](=O)[O-])o1 (stereo not drawn)	43	0	0	0	0
SMILES	FGF22 binding	ERAP1 inh	FN deposit inh	PGC1a acetyl inh	SIRT5 inh
C[C@@H]1CN([C@@H](C)CO)C(=O)c2c(c3ccccc3n2C)-c2ccccc2CO[C@@H]1CN(C)C(=O)Oc1ccccc1	0	0	0	0	0
Cn1cnc([N+](=O)[O-])c1Sc1ccc([N+](=O)[O-])cc1	43.4	0	0	-	0
CC[C@H]1C=C(C(=O)N[C@@]2(C(=O)O)C[C@H]2CC)[C@H]2CCC(=O)[C@H]2C1	0	0	-	0	0
CCCNS(=O)(=O)c1ccc(OCC(=O)N2CCN(Cc3ccccc3)CC2)cc1	-	-	0	0	-
CCCNC(=O)N1[C@@H]2Cn3c(ccc(-c4ccccc4OC)c3=O)[C@H]1[C@@H](C(=O)O)[C@@H]2CO	0	0	-	-	0
c1ccc(C2(NC3=NCCO3)CCCCC2)cc1	43.1	0	0	0	-
CC(=O)N1C[C@@H]2N[C@H](C1)C2c1ccc(Br)cc1 (stereo partly drawn)	-	-	0	-	-
C[N+](C)(C)CC#CCN1CCCC1=O	0	73	0	0	0
NS(=O)(=O)c1ccc(-c2ccc(C=C3C(=O)NC(=O)NC3=O)o2)cc1	0	0	0	0	0
Cc1ccc(N2C(=O)NC(=O)/C(=C/c3ccoc3)C2=O)cc1	0	0	0	?	18
CN1C(=O)/C(=C\c2ccc(Br)s2)C(=O)NC1=S	0	0	0	0	0
COC(=O)[C@@H]1C[C@H]1[C@@H](NP(=O)(c1ccccc1)c1ccccc1)c1ccccc1	0	0	0	0	-
C[n+]1ccc(-c2ccncc2)cc1	0	31.4	-	0	0
C[N+]1(C)[C@@H]2CC[C@H]1CC(OC(=O)C(CO)c1ccccc1)C2 (stereo partly drawn)	0	0	0	0	0
N#Cc1cccc(-c2ccc([C@@H]3[C@H](CO)N4CCCCN(C(=O)Cc5ccccc5)C[C@@H]34)cc2)c1	0	0	-	0	0
N#Cc1cccc(-c2ccc([C@H]3[C@H](CO)N4CCCCN(C(=O)Cc5ccncc5)C[C@@H]34)cc2)c1	0	0	-	0	0
COC(=O)[C@H]1[C@H](CO)[C@H]2Cn3c(ccc(C4=CCCCC4)c3=O)[C@@H]1N2CC1CCCC1	-	0	-	-	0
CN1C2CCC1/C(=C/c1ccccn1)C(=O)/C2=C\c1ccccn1	0	0	0	78	0
CN1CCN(C(=O)CN=[N+]=[N-])CC1	0	0	-	0	0
CCOc1ccccc1N=C1SCCCN1C	-	-	0	97	-
CN(C)C(=O)[C@H]1[C@H](CO)[C@H]2Cn3c(cccc3=O)[C@@H]1N2CC1CC1	0	0	-	-	0
CC(=O)OC1CC2(O)C3CCC4CC(O)CCC4(C)C3CCC2(C)C1C1=CC(=O)OC1 (stereo not drawn)	0	0	0	65.3	0
CCOP(=O)(OCC)c1cccc(O)c1	44.8	0	0	0	0
CCCCCCn1c(=O)c(C(=O)Nc2cnccn2)c(O)c2ccccc21	43.1	0	0	-	0
